Reference: the RNAGym collection of RNA variant scans (doi:10.1038/s41586-018-0170-7)

B1: tRNA (parent)
chain: GUUCCGUUGGCGUAAUGGUAACGCGUCUCCCUCCUAAGGAGAAGACUGCGGGUUCGAGUCCCGUACGGAACG

Variants of: B1
Test: yeast fitness, log relative to wild type (ln ratio); higher = fitter; tRNA-Arg(CCU), competitive growth, 37 C, 1 M NaCl
Summary of the method: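 Fitness is the natural log of each genotype's generations divided by the wild type's. Generations were derived as OD-scaled log2 output/input frequency from 125 bp paired-end Illumina counts, weighting replicates by inverse variance. Pools of the tRNA-Arg(CCU) variant library, on a HIS3 centromeric plasmid in BY4742 lacking the chromosomal gene, grew ~6.5 generations (~26.5 h) in SC-HIS 1M NaCl at 37 °C after 4 generations in SC-HIS at 30 °C.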

Variant | yeast fitness (ln)
G1A U2G C66U A69G C71U | -0.254
G1A U2C G6A A43C C66U A69G A70G | -0.309
U2C G6U C27U C46U | -0.0552
G1A U2C G6A C27U A43C C46U C66U A70G C71U | -0.0245
G6U C27U C66A A69G A70G C71U | -0.329
G1A U2C G6U A70U | -0.00843
G1A U2C G6U C66U A70G C71U | -0.0525
G1A C27U A43C C46U C66A A69G A70G | -0.189
U2G G6U C27U C46U C66A A70G | -0.376
G1A C27U C66A A69G A70U C71U | -0.303
U2C C27U C66U A70G | -0.0659
G6U A43C C66U A69G A70G | -0.333
U2C C27U A43C C46U C66A A70U | -0.0988
G1A G6A C46U A70G C71U | -0.208
G1A U2C G6U C46U A69G A70U | -0.0237
U2G G6U C27U C46U A70U C71U | -0.171
U2G G6A C27U A43C C66U A70G | -0.223
G6U C27U C66U C71U | -0.256
G1A U2G G6A C27U C66A A70U C71U | -0.457
U2G C27U A43C C46U C66U A70G C71U | -0.231
G6U C27U C46U A69G A70U C71U | -0.457

Variant | yeast fitness (ln)
U2C G6U C27U A69G C71U | -0.22
G1A U2C G6U A43C C46U A69G A70G C71U | -0.124
G1A G6A C27U A43C C46U C66U A69G A70G C71U | -0.324
G1A U2C G6U C46U C66A A70G | -0.0166
G1A U2C G6A A43C C46U C71U | -0.0914
U2C C27U C46U C66U A69G C71U | -0.243
G1A C27U A43C C46U C66A A69G A70U | -0.352
U2G G6U C27U C46U C66A A69G A70G C71U | -0.25
G1A U2C A43C C46U C66U A70G | -0.0459
G6A C27U C46U A69G A70U | -0.257
G1A G6A C27U A70G | -0.34
G1A G6A C66U A69G | -0.346
G1A U2G G6A | -0.0537
U2C C27U A69G A70U C71U | -0.278
U2C G6U C66A A69G A70U | -0.25
C27U A43C C46U A69G A70U C71U | -0.317
G1A U2C G6U C27U A43C C46U C66A A70U C71U | -0.124
U2G G6U A69G A70G C71U | -0.235
U2G G6A A43C C66U A69G A70U C71U | -0.407
U2G G6U C27U A43C C46U C66U A70U C71U | -0.378
G1A U2G G6A C27U C46U A70U C71U | -0.15

Variant | yeast fitness (ln)
G1A G6U C27U A43C C46U C66A A70G C71U | -0.377
U2C G6U C27U A43C C46U C66U A70G | -0.304
U2G A43C C46U A70G | -0.0614
G6A A43C C66A A70U | -0.188
G6U A43C C46U C66U A69G C71U | -0.321
G1A U2G G6U C27U A43C C66U A69G A70U C71U | -0.54
U2G G6A C27U C46U A70G | -0.0986
U2G G6U C27U C46U C66A A69G C71U | -0.293
G1A U2C G6A A43C C66U A69G A70U | -0.275
G1A U2G G6A A43C | -0.238
U2C G6U C27U C46U C66U A69G C71U | -0.397
G1A U2G G6A A43C C46U A69G A70U | -0.0779
U2G A43C C66U | -0.19
G1A G6A C46U A69G A70U | -0.0698
U2C C46U A69G C71U | -0.131
G1A G6U C46U A70G | -0.173
G1A U2C G6U C46U C66A C71U | -0.0738
G6U C27U C46U C66A A70G C71U | -0.434
A43C C46U C66A A70G C71U | -0.0713
G1A U2C G6U C27U C46U C66A A69G A70U | -0.116
G1A G6U C66A A69G A70G C71U | -0.17

Variant | yeast fitness (ln)
G1A U2C G6U C27U A43C C46U C66A A69G A70U | -0.378
G1A U2C G6A C27U A43C C66U A70G C71U | -0.0683
U2C G6A C27U A43C C46U A69G C71U | -0.113
G1A G6U A43C C66U A69G C71U | -0.587
G6A C27U A43C C46U C71U | -0.176
G1A U2G G6A A43C C71U | -0.276
G1A U2C G6A C66U A69G C71U | -0.31
U2G G6U A43C C46U C66U A70G | -0.185
U2C G6U A43C C66A A69G A70G C71U | -0.0618
U2C A69G C71U | -0.158
U2G G6A C27U A43C C46U C66A A69G A70U C71U | -0.65
G1A A43C C66A A69G A70G C71U | -0.249
G1A U2G G6A C46U C66A A69G A70G C71U | -0.354
U2C A43C C46U C66U A69G A70U C71U | -0.39
G6U A43C C66A A69G | -0.0712
G1A C27U A43C C46U C66U A69G A70G | -0.188
U2C C46U C66A A69G A70G C71U | -0.128
U2G C27U C66U A69G A70U | -0.212
G6U C27U A43C C66U A69G A70G C71U | -0.473
U2G G6A C27U A43C C46U A70U | -0.119
U2C G6U C27U A69G A70U | -0.111
